Converted amounts (≈) assume the structure as drawn. The source made the active and inactive calls. No cut-off for these calls is given here.
Tests used:
HEK293 [1] = assay: Cytotoxicity against human HEK293 cells at 10 uM after 4 days by MTT assay; assay type: cell-based; settings: hek293, 96 h
Method in brief: (§1)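 MTT assay. HEK293 or MDCK cells kept at 37 °C, 5% CO2 in DMEM, seeded at 1500 cells per well. Continuous 4-day exposure to varying drug concentrations in triplicate wells, with a drug-free control. MTT read at end of day 4; IC50 determined.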

Enterococcus faecalis [2] = assay: Antibacterial activity against log-phase vancomycin-resistant Enterococcus faecalis ATCC 51575 assessed as growth inhibition after 24 hrs by broth microdilution method; assay type: functional; settings: ATCC 51575, 24 h
Method in brief: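 CLSI broth microdilution in brain–heart infusion broth; log-phase bacteria at 10^5 CFU/mL, two-fold serial dilutions 64 to 0.031 μg/mL; 24 h aerobic incubation at 37 °C; OD600 read-out; MIC taken as lowest concentration inhibiting growth ≥90%.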

Enterococcus faecalis [3] = assay: Antibacterial activity against log-phase vancomycin-sensitive Enterococcus faecalis ATCC 19433 assessed as growth inhibition after 24 hrs by broth microdilution method; assay type: functional; settings: ATCC 19433, 24 h
Method in brief: (§2)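 CLSI broth microdilution. Log-phase bacteria at 10^5 CFU/mL with two-fold serial dilutions (64 to 0.031 μg/mL). S. aureus tested in cation-adjusted Mueller-Hinton broth; E. faecalis in brain–heart infusion broth. Aerobic incubation 24 h at 37 °C. OD600 read; MIC is the lowest concentration giving ≥90% growth inhibition.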

Staphylococcus aureus [4] = assay: Antibacterial activity against log-phase methicillin-resistant Staphylococcus aureus ATCC 33591 assessed as growth inhibition after 24 hrs by broth microdilution method; assay type: functional; settings: ATCC 33591, 24 h
Method in brief: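 CLSI broth microdilution; 10^5 CFU/mL log-phase bacteria in cation-adjusted Mueller-Hinton broth with 2% NaCl, two-fold serial dilutions from 64 to 0.031 μg/mL; aerobic incubation 24 h at 37 °C; growth read as OD600; MIC = lowest concentration giving ≥90% growth inhibition.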

Staphylococcus aureus [5] = assay: Antibacterial activity against log-phase methicillin-sensitive Staphylococcus aureus 8325-4 assessed as growth inhibition after 24 hrs by broth microdilution method; assay type: functional; settings: 8325-4, 24 h; method in brief: as §2
HEK293 [6] = assay: Cytotoxicity against human HEK293 cells after 4 days by MTT assay; assay type: cell-based; settings: HEK293, 96 h; method in brief: as §1
MDCK = assay: Cytotoxicity against dog MDCK cells after 4 days by MTT assay; assay type: cell-based; settings: Canis lupus familiaris, 96 h; method in brief: as §1
[7] = target: T1, Cell division protein FtsZ (Staphylococcus aureus) (UniProt P0A031); assay: Induction of Staphylococcus aureus FtsZ polymerization measured for 60 mins by microtiter plate-based light scattering assay
T1 sequence (whole entry): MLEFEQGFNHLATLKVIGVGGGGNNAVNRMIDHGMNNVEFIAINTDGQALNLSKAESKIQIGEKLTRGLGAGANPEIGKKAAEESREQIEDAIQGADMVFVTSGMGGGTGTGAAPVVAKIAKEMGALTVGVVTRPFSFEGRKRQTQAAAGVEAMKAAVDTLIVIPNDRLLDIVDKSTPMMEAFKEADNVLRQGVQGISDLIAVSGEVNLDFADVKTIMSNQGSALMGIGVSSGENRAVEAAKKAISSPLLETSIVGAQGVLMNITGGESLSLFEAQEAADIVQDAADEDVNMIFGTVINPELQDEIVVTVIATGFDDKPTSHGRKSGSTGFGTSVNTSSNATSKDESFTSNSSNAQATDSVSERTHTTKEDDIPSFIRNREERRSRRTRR
Method in brief: (§3)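 Turbidity assay. 10 μM SaFtsZ plus compound (0–40 μg/mL) in 50 mM Tris HCl pH 7.4, 50 mM KCl, 2 mM magnesium acetate, 5 mM CaCl2, pre-equilibrated 10 min at room temperature. Started by adding 1 mM GTP or FtsZ; A340 followed for 60 min at 25 °C. For polymer stability, 1 mM GDP added mid-run.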

[8] = target: T1, Cell division protein FtsZ (Staphylococcus aureus); assay: Induction of Staphylococcus aureus FtsZ polymerization at 40 ug/ml measured for 60 mins by microtiter plate-based light scattering assay; method in brief: as §3
[9] = target: T1, Cell division protein FtsZ (Staphylococcus aureus); assay: Induction of Staphylococcus aureus FtsZ polymerization at 40 ug/ml measured for 60 mins by microtiter plate-based light scattering assay in presence of GTP
[10] = target: T1, Cell division protein FtsZ (Staphylococcus aureus); assay: Residual Staphylococcus aureus GTPase activity assessed as inorganic phosphate release upon GTP hydrolysis at 40 ug/ml preincubated for 10 mins before substrate addition measured after 2 hrs by malachite green based colorimetric analysis

COc1cc2cc(-c3cccc(-c4ccccc4)c3)nc(CN=C(N)N)c2cc1OC
Activity (HEK293 [1]): Non-toxic | MIC90 (Enterococcus faecalis [2]): 8 µg/mL (≈ 19.4 µM) | MIC90 (Enterococcus faecalis [3]): 8 µg/mL (≈ 19.4 µM) | MIC90 (Staphylococcus aureus [4]): 2 µg/mL (≈ 4.85 µM) | MIC90 (Staphylococcus aureus [5]): 2 µg/mL (≈ 4.85 µM)

CC[C@H]1OC(=O)[C@H](C)[C@@H](O[C@H]2C[C@@](C)(OC)[C@@H](O)[C@H](C)O2)[C@H](C)[C@@H](O[C@@H]2O[C@H](C)C[C@H](N(C)C)[C@H]2O)[C@](C)(O)C[C@@H](C)C(=O)[C@H](C)[C@@H](O)[C@]1(C)O [ERYTHROMYCIN]
MIC90 (Enterococcus faecalis [2]): > 64 µg/mL | MIC90 (Enterococcus faecalis [3]): 1 µg/mL (≈ 1.36 µM) | MIC90 (Staphylococcus aureus [4]): > 64 µg/mL | MIC90 (Staphylococcus aureus [5]): 0.1 µg/mL (≈ 0.136 µM)

COc1cc2cc(-c3cccc(-c4ccc(-c5ccccc5)cc4)c3)nc(C)c2cc1OC
MIC90 (Enterococcus faecalis [2]): > 64 µg/mL | MIC90 (Enterococcus faecalis [3]): > 64 µg/mL | MIC90 (Staphylococcus aureus [4]): > 64 µg/mL | MIC90 (Staphylococcus aureus [5]): > 64 µg/mL

COc1cc2cc(-c3cccc(C(C)(C)C)c3)nc(CCN)c2cc1OC
IC50 (HEK293 [6]): 2200 nM | IC50 (MDCK): 2200 nM | Activity [7]: Dose-dependent effect | Activity [8]: Active | MIC90 (Enterococcus faecalis [2]): 16 µg/mL (≈ 43.9 µM) | MIC90 (Enterococcus faecalis [3]): 16 µg/mL (≈ 43.9 µM) | MIC90 (Staphylococcus aureus [4]): 16 µg/mL (≈ 43.9 µM) | MIC90 (Staphylococcus aureus [5]): 16 µg/mL (≈ 43.9 µM) | Activity [9]: Active | residual activity [10]: 59.7%

CNc1nc(-c2cccc(-c3ccccc3)c2)cc2cc(OC)c(OC)cc12
MIC90 (Enterococcus faecalis [2]): > 64 µg/mL | MIC90 (Enterococcus faecalis [3]): > 64 µg/mL | MIC90 (Staphylococcus aureus [4]): > 64 µg/mL | MIC90 (Staphylococcus aureus [5]): > 64 µg/mL

COc1cc2cc(-c3cccc(-c4ccccc4)c3)[n+](C)c(N(C)C)c2cc1OC.[I-]
MIC90 (Enterococcus faecalis [2]): 64 µg/mL | MIC90 (Enterococcus faecalis [3]): 64 µg/mL | MIC90 (Staphylococcus aureus [4]): 32 µg/mL | MIC90 (Staphylococcus aureus [5]): 8 µg/mL

CCC[C@@H]1C[C@@H](C(=O)N[C@@H]([C@H]2O[C@H](SC)[C@H](O)[C@@H](O)[C@H]2O)[C@H](C)Cl)N(C)C1 [CLINDAMYCIN]
MIC90 (Enterococcus faecalis [2]): > 64 µg/mL | MIC90 (Enterococcus faecalis [3]): 2 µg/mL (≈ 4.71 µM) | MIC90 (Staphylococcus aureus [4]): > 64 µg/mL | MIC90 (Staphylococcus aureus [5]): 0.03 µg/mL (≈ 0.0706 µM)

COc1cc2cc(-c3cccc(-c4ccccc4)c3)nc(N=C(N)N)c2cc1OC
IC50 (HEK293 [6]): 2200 nM | IC50 (MDCK): 2200 nM | MIC90 (Enterococcus faecalis [2]): 8 µg/mL (≈ 20.1 µM) | MIC90 (Enterococcus faecalis [3]): 8 µg/mL (≈ 20.1 µM) | MIC90 (Staphylococcus aureus [4]): 4 µg/mL (≈ 10 µM) | MIC90 (Staphylococcus aureus [5]): 8 µg/mL (≈ 20.1 µM)

COc1cc2cc(-c3cccc(-c4ccc(C(C)(C)C)cc4)c3)nc(C)c2cc1OC
Activity [8]: inactive | MIC90 (Enterococcus faecalis [2]): > 64 µg/mL | MIC90 (Enterococcus faecalis [3]): > 64 µg/mL | MIC90 (Staphylococcus aureus [4]): > 64 µg/mL | MIC90 (Staphylococcus aureus [5]): > 64 µg/mL

COc1cc2cc(-c3cccc(-c4ccccc4)c3)nc(C#N)c2cc1OC
MIC90 (Enterococcus faecalis [2]): > 64 µg/mL | MIC90 (Enterococcus faecalis [3]): > 64 µg/mL | MIC90 (Staphylococcus aureus [4]): > 64 µg/mL | MIC90 (Staphylococcus aureus [5]): > 64 µg/mL

Cc1onc(-c2ccccc2)c1C(=O)N[C@@H]1C(=O)N2[C@@H]1SC(C)(C)[C@@H]2C(=O)O [OXACILLIN]
MIC90 (Enterococcus faecalis [2]): > 64 µg/mL | MIC90 (Enterococcus faecalis [3]): 8 µg/mL (≈ 19.9 µM) | MIC90 (Staphylococcus aureus [4]): > 64 µg/mL | MIC90 (Staphylococcus aureus [5]): 0.06 µg/mL (≈ 0.149 µM)

COc1cc2cc(-c3cccc(-c4ccccc4)c3)nc(N(C)C)c2cc1OC
MIC90 (Enterococcus faecalis [2]): > 64 µg/mL | MIC90 (Enterococcus faecalis [3]): > 64 µg/mL | MIC90 (Staphylococcus aureus [4]): > 64 µg/mL | MIC90 (Staphylococcus aureus [5]): > 64 µg/mL

COc1cc2cc(-c3cccc(-c4ccccc4)c3)nc(CN)c2cc1OC
IC50 (HEK293 [6]): 3000 nM | IC50 (MDCK): 7000 nM | MIC90 (Enterococcus faecalis [2]): > 64 µg/mL | MIC90 (Enterococcus faecalis [3]): > 64 µg/mL | MIC90 (Staphylococcus aureus [4]): 16 µg/mL (≈ 43.2 µM) | MIC90 (Staphylococcus aureus [5]): 8 µg/mL (≈ 21.6 µM)

COc1cc2cc(-c3cccc(-c4ccccc4)c3)[n+](C)c(C)c2cc1OC.[I-]
MIC90 (Enterococcus faecalis [2]): > 64 µg/mL | MIC90 (Enterococcus faecalis [3]): > 64 µg/mL | MIC90 (Staphylococcus aureus [4]): 32 µg/mL | MIC90 (Staphylococcus aureus [5]): 16 µg/mL

CN(C)[C@@H]1C(O)=C(C(N)=O)C(=O)[C@@]2(O)C(O)=C3C(=O)c4c(O)cccc4[C@@](C)(O)[C@H]3C[C@@H]12 [TETRACYCLINE]
MIC90 (Enterococcus faecalis [2]): > 64 µg/mL | MIC90 (Enterococcus faecalis [3]): 0.5 µg/mL (≈ 1.13 µM) | MIC90 (Staphylococcus aureus [4]): 64 µg/mL (≈ 144 µM) | MIC90 (Staphylococcus aureus [5]): 0.06 µg/mL (≈ 0.135 µM)

COc1cc2cc(-c3cccc(-c4ccccc4)c3)nc(C)c2cc1OC
MIC90 (Enterococcus faecalis [2]): > 64 µg/mL | MIC90 (Enterococcus faecalis [3]): > 64 µg/mL | MIC90 (Staphylococcus aureus [4]): > 64 µg/mL | MIC90 (Staphylococcus aureus [5]): > 64 µg/mL

From ChEMBL document CHEMBL2203109, “3-Phenyl substituted 6,7-dimethoxyisoquinoline derivatives as FtsZ-targeting antibacterial agents” (Bioorg Med Chem, 2012)
